This is an account of results in ChEMBL document CHEMBL4138223, “Structure-activity relationships for inhibitors of Pseudomonas aeruginosa exoenzyme S ADP-ribosyltransferase activity” (Eur J Med Chem, 2018).

Where only a bound is given, the exact number is not on record here.

Assay [1] has as its target T1, Exoenzyme S (Pseudomonas aeruginosa, UniProt Q93SQ1).
T1 sequence (Q93SQ1 whole entry): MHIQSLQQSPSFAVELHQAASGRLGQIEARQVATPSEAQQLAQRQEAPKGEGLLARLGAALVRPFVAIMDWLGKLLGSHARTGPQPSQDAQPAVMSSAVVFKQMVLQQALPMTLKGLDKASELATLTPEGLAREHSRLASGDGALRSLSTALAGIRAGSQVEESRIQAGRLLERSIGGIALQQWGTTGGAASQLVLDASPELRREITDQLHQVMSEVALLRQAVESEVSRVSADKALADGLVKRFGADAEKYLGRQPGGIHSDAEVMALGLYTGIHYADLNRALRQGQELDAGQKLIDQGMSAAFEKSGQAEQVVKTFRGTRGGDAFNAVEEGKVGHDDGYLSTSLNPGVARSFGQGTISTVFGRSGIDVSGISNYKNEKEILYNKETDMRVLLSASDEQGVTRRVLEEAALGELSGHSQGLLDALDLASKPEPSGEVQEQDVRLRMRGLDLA
The assay can be described thus: Inhibition of recombinant Pseudomonas aeruginosa PAK His6-tagged ExoS ADPRT domain expressed in Escherichia coli using human GST-fused vH-Ras as substrate measured over 30 mins in presence of 14.3.3beta and epsilonNAD+ by fluorescence assay. In a few lines:
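Recombinant ExoS ADPRT domain with 14-3-3 cofactor, Ras substrate and εNAD+. Read transfer of fluorescent εADP-ribose to Ras. Compounds tested at 8–10 concentrations in triplicate in three independent runs. IC50 by dose-response curve fitting.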

For assay [2], the target named is T1, Exoenzyme S. As to the kind of experiment: Inhibition of Pseudomonas aeruginosa PAK secreted full length ExoS using human GST-fused vH-Ras as substrate preincubated for 10 mins followed by epsilonNAD+ addition measured at 30 mins in presence of 14.3.3beta and epsilonNAD+ by real-time fluorescent assay. In a few lines:
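Induce ExoS secretion by growing P. aeruginosa PAK overnight at 37 °C in shaken LB. Dilute to OD600 0.001 in LB with 5 mM EGTA and 20 mM MgCl2, then shake 4 h at 37 °C. Add the culture to 500 nM 14-3-3b, vH-Ras and compound in triplicate (13 concentrations, 1% DMSO). Start with εNAD+. Use PAKΔexoS as negative control. Read fluorescence kinetically at 302/410; IC50 from linear-phase velocity (% control), two independent runs.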

In assay [3] the target is T2, Exoenzyme S (Pseudomonas aeruginosa) (UniProt Q93SQ1).
T2 sequence (whole entry): T1 sequence (Q93SQ1 whole entry)
The assay can be described thus: Inhibition of recombinant Pseudomonas aeruginosa PAK His6-tagged ExoS ADPRT domain expressed in Escherichia coli at 100 uM using human GST-fused vH-Ras as substrate measured over 30 mins in presence of 14.3.3beta and epsilonNAD+ by fluorescence assay relative to control.

For `O=C(O)/C=C\c1nc2sc3c(c2c(=O)[nH]1)CCC3`, the figures for the IC50 on Exoenzyme S [1] (read-out: IC50) and on Exoenzyme S [2] (read-out: IC50) were 15 µM and 3.51 µM, respectively. As to `O=C(O)C1CC1c1nc2sc3c(c2c(=O)[nH]1)CCC3` (stereo in doubt; form 2), the IC50 at Exoenzyme S [1] (read-out: IC50) stood at 39 µM; on Exoenzyme S [2] (read-out: IC50) it was 8.31 µM. `Nc1nc(CCC(=O)O)nc2sc3c(c12)CCC3`: the IC50 on Exoenzyme S [1] (read-out: IC50) was > 200 µM. Same read-out and setting: to `O=C(O)[C@H]1C[C@H]1c1nc2sc3c(c2c(=O)[nH]1)CCC3` (racemic) belongs 190 µM.

One may read the inhibition as the share of the control response that was lost under treatment. With `O=C(O)CCc1nc2ccc3c(c2c(=O)[nH]1)CCCC3`, the inhibition in assay [3] came out at 45%. Consider `O=C(O)CCCc1nc2ccccc2c(=O)[nH]1`, for which the IC50 on Exoenzyme S [1] (read-out: IC50) lay in the range of 25 to 30 µM. Take `COc1ccc2c(=O)[nH]c(CCCC(=O)O)nc2c1`: the inhibition in assay [3] worked out at 20%. Consider `O=C(O)CCc1nc2ccc3c(c2c(=O)[nH]1)CCC3`, for which the IC50 at Exoenzyme S [1] (read-out: IC50) turned out to be 54 µM.

With `O=C(O)c1ccc(-c2nc3ccccc3c(=O)[nH]2)o1`, at Exoenzyme S [1] (read-out: IC50), the IC50 was 32 µM. Regarding `O=c1[nH]c([C@@H]2C[C@H]2c2nn[nH]n2)nc2sc3c(c12)CCC3` (relative stereo), the IC50 at Exoenzyme S [1] (read-out: IC50) was determined as 233 µM. As to `CS(=O)(=O)NC(=O)CCc1nc2sc3c(c2c(=O)[nH]1)CCCC3`, the IC50 on Exoenzyme S [1] (read-out: IC50) worked out at 100 µM. In the case of `O=C(O)CCc1nc2sc3c(c2c(=O)[nH]1)CCCC3`, the IC50 at Exoenzyme S [1] (read-out: IC50) is 55 µM. As to `O=C(O)CCCCc1nc2ccccc2c(=O)[nH]1`, in assay [3], the inhibition turned out to be 69%. On to `O=C(O)/C=C/c1nc2sc3c(c2c(=O)[nH]1)CCC3`, for which the IC50 at Exoenzyme S [1] (read-out: IC50) worked out at 70 µM. For `O=C(O)CCc1ncc(C2=CCCC2)c(=O)[nH]1`, on Exoenzyme S [1] (read-out: IC50), the IC50 was found to be 200 µM. Same read-out and setting: to `O=C(O)[C@H]1CCC[C@H]1c1nc2sc3c(c2c(=O)[nH]1)CCC3` belongs 65 µM; to `O=c1[nH]c(CCCO)nc2sc3c(c12)CCC3`, 52 µM. On the same count and under the same terms, to `O=C(O)CCc1nc2cc3c(cc2c(=O)[nH]1)CCC3` belongs 98 µM. Regarding `O=C(O)CCCc1nc2ccc([N+](=O)[O-])cc2c(=O)[nH]1`, the inhibition in assay [3] came to 30%. In the case of `O=C(O)[C@H](O)Cc1nc2sc3c(c2c(=O)[nH]1)CCC3`, on Exoenzyme S [1] (read-out: IC50), the IC50 came out at 191 µM.

As for `O=C(O)CCc1nc2cc3c(cc2c(=O)[nH]1)CCCC3`, in assay [3], the inhibition is 27%. Consider `O=C(O)C1CC1c1nc2sc3c(c2c(=O)[nH]1)CCC3` (stereo in doubt; form 1), for which the IC50 amounted to 6.9 µM on Exoenzyme S [1] (read-out: IC50) and 1.32 µM at Exoenzyme S [2] (read-out: IC50). Consider `O=C(O)c1ccccc1Cc1nc2sc3c(c2c(=O)[nH]1)CCC3`, for which the inhibition in assay [3] was 50%. As for `O=C(O)COCc1nc2sc3c(c2c(=O)[nH]1)CCC3`, the IC50 at Exoenzyme S [1] (read-out: IC50) came to 72 µM. With `O=C(O)/C=C/c1nc2ccccc2c(=O)[nH]1`, the inhibition in assay [3] was < 50%. `O=C(O)CCCc1nc2cc(F)c(F)cc2c(=O)[nH]1`: the IC50 at Exoenzyme S [1] (read-out: IC50) is 15 µM. As to `O=C(O)CCCc1nc2ccc3c(c2c(=O)[nH]1)CCC3`, in assay [3], the inhibition was 60%. As for `O=C(O)CCCc1nc2ccc3c(c2c(=O)[nH]1)CCCC3`, the inhibition in assay [3] worked out at 30%. `O=C(O)CCCCc1nc2sc3c(c2c(=O)[nH]1)CCC3`: at Exoenzyme S [1] (read-out: IC50), the IC50 turned out to be 53 µM. On to `O=C(O)c1ccccc1-c1nc2sc3c(c2c(=O)[nH]1)CCC3`, for which the IC50 at Exoenzyme S [1] (read-out: IC50) was found to be 97 µM. On to `O=C(O)c1ccc(-c2nc3ccccc3c(=O)[nH]2)cc1`, for which the IC50 at Exoenzyme S [1] (read-out: IC50) turned out to be 30 µM. On to `O=C(O)CCc1nc2sc3c(c2c(=O)[nH]1)CCOC3`, for which the inhibition in assay [3] was < 60%. Turning to `O=C(O)CCCc1nc2cccc(F)c2c(=O)[nH]1`, the figures for the IC50 at Exoenzyme S [1] (read-out: IC50) and on Exoenzyme S [2] (read-out: IC50) were 25 µM and 7.67 µM, respectively.

Consider `COC(=O)CCc1nc(OC)c2c3c(sc2n1)CCC3`, for which the inhibition in assay [3] amounted to 25%.

On to `O=C(O)CCc1nc2scc(-c3ccccc3)c2c(=O)[nH]1`, for which the IC50 on Exoenzyme S [1] (read-out: IC50) was 56 µM.

In the case of `O=C(O)[C@H]1C[C@@H]1c1nc2sc3c(c2c(=O)[nH]1)CCC3` (racemic), the IC50 was 10 µM on Exoenzyme S [1] (read-out: IC50), 11.2 µM at Exoenzyme S [1] (read-out: pIC50 (converted)), 2.36 µM at Exoenzyme S [2] (read-out: IC50) and 2.4 µM on Exoenzyme S [2] (read-out: pIC50 (converted)). For the compound `COC(=O)CCc1nc(N)c2c3c(sc2n1)CCC3`, the inhibition in assay [3] is 12%. In the case of `O=C(O)CCC(=O)Nc1sc2c(c1C(=O)O)CCOC2`, the IC50 at Exoenzyme S [1] (read-out: IC50) was > 200 µM. Consider `O=C(O)CCc1nc2sc3c(c2c(=O)[nH]1)CCC3`, for which the IC50 on Exoenzyme S [1] (read-out: IC50) is 19 to 20 µM; on Exoenzyme S [1] (read-out: pIC50 (converted)), 27.5 µM; at Exoenzyme S [2] (read-out: IC50) it was 6.93 µM.

Turning to `O=C1NC(C2CC2C(=O)O)Nc2sc3c(c21)CCC3` (racemic), the IC50 at Exoenzyme S [1] (read-out: IC50) came to 138 µM. As to `O=C(O)CCCc1nc2cc3c(cc2c(=O)[nH]1)CCCC3`, in assay [3], the inhibition is 22%. For `O=C(O)[C@@H](O)Cc1nc2sc3c(c2c(=O)[nH]1)CCC3`, the IC50 at Exoenzyme S [1] (read-out: IC50) is 55 µM. On the same count and under the same terms, to `O=C(O)CCC(=O)Nc1sc2c(c1C(=O)O)CCCC2` belongs > 200 µM; to `COC(=O)CCc1nc2sc3c(c2c(=O)[nH]1)CCC3`, 116 µM.

Turning to `O=C(O)CCCc1nc2cc3c(cc2c(=O)[nH]1)CCC3`, in assay [3], the inhibition came to 50%. On the same count and under the same terms, to `O=C(O)CCc1nc2sc3c(c2c(=O)[nH]1)CCCCC3` belongs < 50%.
